From ChEMBL document CHEMBL5303300, “EUbOPEN Chemogenomics Library - Multiplex” (2023)
Values joined by “and” are separate entries in the source; they are usually repeats but may differ in a detail not shown here. Identical values can stand only once.

Key:
[1] = tested on: HEK-293T; assay: Multiplex assay against HEK293T; type: toxicity, cell-based; settings: human, number of replicates 2
Summary of the method: (§1)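 With compound added, live cells were imaged on a CQ1 microscope at 37°C and 5% CO2; staining with Hoechst33342, BioTracker Green Microtubule Cytoskeleton Dye, MitoTracker Red and Annexin V Alexa Fluor 680 had been done at seeding. The CellPathfinder machine-learning gating scheme split cells into Hoechst high-intensity objects or normal cells, normal cells into healthy, pyknosed or fragmented nuclei, and pyknosed cells into mitotic or apoptotic. The tubulin, mitochondrial-mass and membrane-permeability phenotypes are per cents of healthy-nucleus cells.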

[2] = tested on: U2OS; assay: Multiplex assay against U2OS; type: toxicity, cell-based; settings: human, number of replicates 2; summary of the method: as §1
[3] = 24 h, 1 µM, compound concentration 1 uM
[4] = 24 h, 10 µM, compound concentration 10 uM
[5] = 48 h, 1 µM, compound concentration 1 uM
[6] = 48 h, 10 µM, compound concentration 10 uM
[7] = 12 h, 1 µM, compound concentration 1 uM
[8] = 12 h, 10 µM, compound concentration 10 uM

With `CCC(=O)O[C@@H](OP(=O)(CCCCc1ccccc1)CC(=O)N1C[C@H](C2CCCCC2)C[C@H]1C(=O)[O-])C(C)C.[Na+]` (stereo partly specified) the “Population Hoechst High Intensity Objects (%)” value [1, 3] was 7% and 8%, the “Population Membrane Permeable-Phenotype (%)” value [1, 3] was 3% and the “Population Mitochondria Different-Phenotype (%)” value [1, 3] was 4% and 5%. For the same compound, the “Population Mitotic Cells (%)” value [1, 3] was 59% and 58%, the “Population Normal (%)” value [1, 3] was 92% and 91% and the “Population Pyknosed Nuclei (%)” value [1, 3] was 7% and 8%. The “Population Tubulin-Different-Phenotype (%)” value [1, 3] was 26% and 30%, the “Total Cell Count” value [1, 3] was 1141 and 899 and the “Population Apoptotic (%)” value [1, 4] was 18% and 31%. For the same compound, the “Population Fragmented Nuclei (%)” value [1, 4] was 3% and 4%, the “Population Healthy Nuclei (%)” value [1, 4] was 89% and 88% and the “Population Hoechst High Intensity Objects (%)” value [1, 4] was 6% and 9%. The “Population Membrane Permeable-Phenotype (%)” value [1, 4] was 3% and 2%, the “Population Mitochondria Different-Phenotype (%)” value [1, 4] was 2% and 3% and the “Population Mitotic Cells (%)” value [1, 4] was 81% and 68%. For the same compound, the “Population Normal (%)” value [1, 4] was 93% and 90%, the “Population Pyknosed Nuclei (%)” value [1, 4] was 7% and 6% and the “Population Tubulin-Different-Phenotype (%)” value [1, 4] was 28% and 31%. The “Total Cell Count” value [1, 4] was 1219 and 1091, the “Population Apoptotic (%)” value [1, 5] was 22% and 18% and the “Population Fragmented Nuclei (%)” value [1, 5] was 12% and 7%. The “Population Healthy Nuclei (%)” value [1, 5] was 84% and 88%, the “Population Hoechst High Intensity Objects (%)” value [1, 5] was 9% and 11% and the “Population Membrane Permeable-Phenotype (%)” value [1, 5] was 5% and 4%. The “Population Mitochondria Different-Phenotype (%)” value [1, 5] was 0% and 1%, the “Population Mitotic Cells (%)” value [1, 5] was 77% and 81% and the “Population Normal (%)” value [1, 5] was 90% and 88%. The “Population Pyknosed Nuclei (%)” value [1, 5] was 2% and 3%, the “Population Tubulin-Different-Phenotype (%)” value [1, 5] was 10% and 14% and the “Total Cell Count” value [1, 5] was 2926 and 1957. For the same compound, the “Population Apoptotic (%)” value [1, 6] was 5% and 13%, the “Population Fragmented Nuclei (%)” value [1, 6] was 14% and 8% and the “Population Healthy Nuclei (%)” value [1, 6] was 82% and 87%. For the same compound, the “Population Hoechst High Intensity Objects (%)” value [1, 6] was 10% and 11%, the “Population Membrane Permeable-Phenotype (%)” value [1, 6] was 4% and 3% and the “Population Mitochondria Different-Phenotype (%)” value [1, 6] was 0%. The “Population Mitotic Cells (%)” value [1, 6] was 94% and 86%, the “Population Normal (%)” value [1, 6] was 89% and 88% and the “Population Pyknosed Nuclei (%)” value [1, 6] was 2% and 4%. For the same compound, the “Population Tubulin-Different-Phenotype (%)” value [1, 6] was 12% and 17%, the “Total Cell Count” value [1, 6] was 3198 and 2304 and the “Population Apoptotic (%)” value [2, 7] was 33% and 87%. For the same compound, the “Population Healthy Nuclei (%)” value [2, 7] was 60% and 83%, the “Population Hoechst High Intensity Objects (%)” value [2, 7] was 0% and the “Population Membrane Permeable-Phenotype (%)” value [2, 7] was 0% and 1%. The “Population Mitochondria Different-Phenotype (%)” value [2, 7] was 0%, the “Population Normal (%)” value [2, 7] was 100% and the “Population Pyknosed Nuclei (%)” value [2, 7] was 6% and 12%. The “Population Tubulin-Different-Phenotype (%)” value [2, 7] was 80% and 82%, the “Population Apoptotic (%)” value [2, 8] was 100% and 40% and the “Population Healthy Nuclei (%)” value [2, 8] was 53% and 87%. For the same compound, the “Population Hoechst High Intensity Objects (%)” value [2, 8] was 0%, the “Population Membrane Permeable-Phenotype (%)” value [2, 8] was 7% and 0% and the “Population Mitochondria Different-Phenotype (%)” value [2, 8] was 7% and 0%. The “Population Normal (%)” value [2, 8] was 100%, the “Population Pyknosed Nuclei (%)” value [2, 8] was 7% and the “Population Tubulin-Different-Phenotype (%)” value [2, 8] was 78% and 80%. For the same compound, the “Population Apoptotic (%)” value [2, 3] was 40% and 80%, the “Population Healthy Nuclei (%)” value [2, 3] was 61% and 87% and the “Population Hoechst High Intensity Objects (%)” value [2, 3] was 0%. For the same compound, the “Population Membrane Permeable-Phenotype (%)” value [2, 3] was 0%, the “Population Mitochondria Different-Phenotype (%)” value [2, 3] was 0% and the “Population Normal (%)” value [2, 3] was 100% and 99%. For the same compound, the “Population Pyknosed Nuclei (%)” value [2, 3] was 8%, the “Population Tubulin-Different-Phenotype (%)” value [2, 3] was 80% and 86% and the “Population Apoptotic (%)” value [2, 4] was 80% and 41%. The “Population Fragmented Nuclei (%)” value [2, 4] was 4%, the “Population Healthy Nuclei (%)” value [2, 4] was 71% and 87% and the “Population Hoechst High Intensity Objects (%)” value [2, 4] was 0%. For the same compound, the “Population Membrane Permeable-Phenotype (%)” value [2, 4] was 6% and 1%, the “Population Mitochondria Different-Phenotype (%)” value [2, 4] was 0% and the “Population Mitotic Cells (%)” value [2, 4] was 20% and 58%. The “Population Normal (%)” value [2, 4] was 100% and 99%, the “Population Pyknosed Nuclei (%)” value [2, 4] was 23% and 8% and the “Population Tubulin-Different-Phenotype (%)” value [2, 4] was 80% and 83%. The “Population Apoptotic (%)” value [2, 5] was 50% and 84%, the “Population Healthy Nuclei (%)” value [2, 5] was 72% and 90% and the “Population Hoechst High Intensity Objects (%)” value [2, 5] was 0%. The “Population Membrane Permeable-Phenotype (%)” value [2, 5] was 0% and 1%, the “Population Mitochondria Different-Phenotype (%)” value [2, 5] was 0% and the “Population Normal (%)” value [2, 5] was 100% and 99%. The “Population Pyknosed Nuclei (%)” value [2, 5] was 10% and 6%, the “Population Tubulin-Different-Phenotype (%)” value [2, 5] was 87% and 85% and the “Population Apoptotic (%)” value [2, 6] was 75% and 46%. The “Population Healthy Nuclei (%)” value [2, 6] was 64% and 92%, the “Population Hoechst High Intensity Objects (%)” value [2, 6] was 0% and the “Population Membrane Permeable-Phenotype (%)” value [2, 6] was 4% and 0%. For the same compound, the “Population Mitochondria Different-Phenotype (%)” value [2, 6] was 0%, the “Population Mitotic Cells (%)” value [2, 6] was 25% and 53% and the “Population Normal (%)” value [2, 6] was 100%. The “Population Tubulin-Different-Phenotype (%)” value [2, 6] was 70% and 85%.
